Data from ChEMBL document CHEMBL1148141, “New labdene iterpenes from Eupatorium glutinosum” (2002).
≈ marks a conversion by molar mass, not a printed value. Calls of active or inactive are those of the source. The calls are words filed in the database; no cut-off is given here.

Legend:
Escherichia coli [1] = assay: Antibacterial activity against Escherichia coli IAM 1268 at 10 ug/disk after 18 hrs by agar overlay method; type: functional, organism-based
Outline: (§1)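 Agar overlay: bacteria grown in nutrient broth (50-100 µL) mixed into 3 mL melted 0.7% soft nutrient agar at 40 °C, poured over 20 mL 1.5% nutrient agar plates; 10 µL sample deposited on solidified agar; inhibition zone diameter read after 18 h at 37 °C. Methanol as solvent control.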

Pseudomonas aeruginosa [2] = assay: Antibacterial activity against Pseudomonas aeruginosa IAM 1275 at 10 ug/disk after 18 hrs by agar overlay method; type: functional, organism-based; outline: as §1
Pseudomonas aeruginosa [3] = assay: Antibacterial activity against Pseudomonas aeruginosa IAM 1275 by two fold dilution method; type: functional
Staphylococcus aureus [4] = assay: Antibacterial activity against Staphylococcus aureus IAM 1011 at 10 ug/disk after 18 hrs by agar overlay method; type: functional, organism-based; outline: as §1
CCRF S-180 = assay: Cytotoxicity against mouse S180 cells by MTT assay; type: functional, cell-based
Bacillus cereus [5] = assay: Antibacterial activity against Bacillus cereus IAM 1069 by two fold dilution method; type: functional
Bacillus cereus [6] = assay: Antibacterial activity against Bacillus cereus IAM 1069 at 10 ug/disk after 18 hrs by agar overlay method; type: functional, organism-based; outline: as §1
Staphylococcus aureus [7] = assay: Antibacterial activity against Staphylococcus aureus IAM 1011 by two fold dilution method; type: functional
Escherichia coli [8] = assay: Antibacterial activity against Escherichia coli IAM 1268 by two fold dilution method; type: functional

| MIC (Pseudomonas aeruginosa [3]) [µg/mL] | MIC (Bacillus cereus [5]) [µg/mL] | MIC (Staphylococcus aureus [7]) [µg/mL] | MIC (Escherichia coli [8]) [µg/mL] | Structure (SMILES) | Activity (Escherichia coli [1]) | Activity (Pseudomonas aeruginosa [2]) | Activity (Staphylococcus aureus [4]) | Activity (CCRF S-180) | Activity (Bacillus cereus [6]) |
| --- | --- | --- | --- | --- | --- | --- | --- | --- | --- |
| 64 (≈ 189 µM) | 128 (≈ 378 µM) | 256 (≈ 756 µM) | 128 (≈ 378 µM) | CC(CCO)CC[C@@H]1C(C(=O)O)=CC[C@@H]2C(C)(C)[C@H](O)CC[C@@]12C (some centres not stated) | Active | Active | Active | inactive | Active |
| 256 (≈ 511 µM) | – | – | 128 (≈ 256 µM) | CC(CCO)CC[C@@H]1C(C(=O)O)=CC[C@@H]2C(C)(C)[C@H](O[C@@H]3O[C@H](CO)[C@@H](O)[C@H](O)[C@H]3O)CC[C@@]12C (some centres not stated) | – | – | – | inactive | – |
